Measured values taken from ChEMBL document CHEMBL1156371, “New polyoxygenated briarane diterpenoids, briaexcavatolides O-R, from the gorgonian Briareum excavatum” (2001).
≈ marks a conversion by molar mass, not a printed value. Calls of active or inactive are those of the source. No cut-off for these calls is given here.

Experiments:
Format in all cases: functional
A549 = assay: Cytotoxicity against human A549 cells by MTT assay
In short: (§1)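 Colorimetric read-out using a modified MTT [3-(4,5-dimethylthiazol-2-yl)-2,5-diphenyltetrazolium bromide] method, following previously described procedures.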

HT-29 = assay: Cytotoxicity against human HT-29 cells by MTT assay; in short: as §1
P388 = assay: Cytotoxicity against mouse P388 cells by MTT assay; in short: as §1
[1] = read-out: ED50 (the source's name)

SMILES	Activity (A549)	Activity (HT-29)	Activity (P388)	EC50 (A549; [1]) [µg/mL]	EC50 (HT-29; [1]) [µg/mL]	EC50 (P388; [1]) [µg/mL]
CCCCCCCC(=O)O[C@H]1C[C@H](OC(C)=O)[C@@]2(C)[C@H]([C@H]1C)[C@H](OC(C)=O)[C@]13O[C@]1(C)C(=O)O[C@H]3/C=C(/C)C[C@H](OC(=O)CCC)[C@@H]2OC(C)=O	inactive	inactive	inactive	–	–	–
CCCC(=O)O[C@@H]1/C(C)=C\[C@@H]2OC(=O)[C@@]3(C)O[C@]23[C@@H](OC(C)=O)[C@H]2[C@@H](C)[C@@H](O)C[C@H](OC(C)=O)[C@]2(C)[C@@H](O)[C@H]1OC(C)=O	inactive	inactive	inactive	–	–	–
CCCC(=O)O[C@@H]1/C(C)=C\[C@@H]2OC(=O)[C@@]3(C)O[C@]23[C@@H](OC(C)=O)[C@H]2[C@@H](C)[C@@H](O)C[C@H](OC(C)=O)[C@]2(C)[C@@H](OC(C)=O)[C@H]1O [BRIAEXCAVATOLIDE P]	–	–	–	4.8 (≈ 7.86 µM)	3.1 (≈ 5.08 µM)	0.9 (≈ 1.47 µM)
CCCC(=O)O[C@@H]1/C(C)=C\[C@@H]2OC(=O)[C@@]3(C)O[C@]23[C@@H](OC(C)=O)[C@H]2[C@@H](C)[C@@H](OC(C)=O)C[C@H](OC(C)=O)[C@]2(C)[C@@H](OC(C)=O)[C@H]1O	inactive	inactive	inactive	–	–	–
